{"source": "ChEMBL document CHEMBL1122269", "about": "“Synthesis and biological evaluation of neutral derivatives of 5-fluoro-2'-deoxyuridine 5'-phosphate” (1983)", "key": {"P388 [1]": {"system": "P388", "assay": "Median survival time (MST) of murine leukemia P388 (1*10e 6 cells) sensitive to 5-FU in mice, dose of 20 mg/kg(ip)", "format": "functional, Mus musculus", "in_short": "(§1)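 Male BDF₁ mice, six per group, average weight 23 g, were inoculated ip with 1×10^6 P-388 cells on day 0. Compound in 0.9% saline was given ip daily for 5 days from 24 h post-implant. Mice were followed for 60 days or until death, and median survival time was recorded. Saline-treated controls numbered 20 mice.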"}, "P388 [2]": {"system": "P388", "assay": "Median survival time (MST) of murine leukemia P388 (1*10e 6 cells) resistant to 5-FU in […] mice, dose of 35 mg/kg(ip)", "format": "functional, Mus musculus", "in_short": "as §1"}, "P388 [3]": {"system": "P388", "assay": "Average percentage weight change on day 6 in murine leukemia P388 resistant to 5-FU at a dose of 35 mg/kg", "format": "functional, Mus musculus", "in_short": "(§2)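 Male BDF₁ mice, six per group, average weight 23 g, were given 1×10^6 P-388 cells ip on day 0. Compound in 0.9% saline was dosed ip once daily for 5 consecutive days, starting 24 h after tumour transplant.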"}, "P388 [4]": {"system": "P388", "assay": "Average percentage weight change on day 6 in murine leukemia P388 resistant to 5-FU at a dose of 15 mg/kg", "format": "functional, Mus musculus", "in_short": "as §2"}, "P388 [5]": {"system": "P388", "assay": "Percentage increase in life span of murine leukemia P388 sensitive to 5-FU, at a dose 35 mg/kg", "format": "functional", "conditions": "Mus musculus", "in_short": "(§3)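 P-388 model in male BDF₁ mice, six per group, average weight 23 g: 1×10^6 cells ip on day 0, then compound in 0.9% saline ip daily ×5 from 24 h. Mice were observed up to 60 days. % ILS = (T/C − 1) × 100, using median survival of treated mice versus saline-treated controls.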"}, "P388 [6]": {"system": "P388", "assay": "Average percentage weight change on day 6 in murine leukemia P388 resistant to 5-FU at a dose of 20 mg/Kg", "format": "functional, Mus musculus", "in_short": "as §2"}, "P388 [7]": {"system": "P388", "assay": "Median survival time (MST) of murine leukemia P388 (1*10e 6 cells) sensitive to 5-FU in mice, dose of 35 mg/kg(ip)", "format": "functional, Mus musculus", "in_short": "as §1"}, "P388 [8]": {"system": "P388", "assay": "Percentage increase in life span of murine leukemia P388 resistant to 5-FU, at a dose 35 mg/kg", "format": "functional", "conditions": "Mus musculus", "in_short": "as §3"}, "P388 [9]": {"system": "P388", "assay": "Percentage increase in life span of murine leukemia P388 resistant to 5-FU, at a dose 15 mg/kg", "format": "functional", "conditions": "Mus musculus", "in_short": "as §3"}, "P388 [10]": {"system": "P388", "assay": "Median survival time (MST) of murine leukemia P388 (1*10e 6 cells) resistant to 5-FU in mice, dose of 15 mg/kg(ip)", "format": "functional, Mus musculus", "in_short": "as §1"}, "P388 [11]": {"system": "P388", "assay": "Average percentage weight change on day 6 in murine leukemia P388 sensitive to 5-FU at a dose of 20 mg/kg", "format": "functional, Mus musculus", "in_short": "as §2"}, "P388 [12]": {"system": "P388", "assay": "Median survival time (MST) of murine leukemia P388 (1*10e 6 cells) resistant to 5-FU in mice, dose of 20 mg/kg (i.p.)", "format": "functional, Mus musculus", "conditions": "route intraperitoneal", "in_short": "as §1"}, "P388 [13]": {"system": "P388", "assay": "Percentage increase in life span of murine leukemia P388 resistant to 5-FU, at a dose 20 mg/kg", "format": "functional", "conditions": "Mus musculus", "in_short": "as §3"}, "P388 [14]": {"system": "P388", "assay": "Percentage increase in life span of murine leukemia P388 sensitive to 5-FU, at a dose 20 mg/kg", "format": "functional", "conditions": "Mus musculus", "in_short": "as §3"}, "P388 [15]": {"system": "P388", "assay": "Average percentage weight change on day 6 in murine leukemia P388 sensitive to 5-FU at a dose of 35 mg/kg", "format": "functional, Mus musculus", "in_short": "as §2"}}, "data": [{"compound": "O=c1[nH]cc(F)c(=O)[nH]1", "note": "[FLUOROURACIL]", "values": [{"measurement": "MST", "setting": "P388 [1]", "result": 19, "unit": "days"}, {"measurement": "MST", "setting": "P388 [2]", "result": 9, "unit": "days"}, {"measurement": "Weight change", "setting": "P388 [3]", "result": -14.2, "unit": "%"}, {"measurement": "Weight change", "setting": "P388 [4]", "result": -6.2, "unit": "%"}, {"measurement": "ILS at 35 mg/kg", "setting": "P388 [5]", "result": -11, "unit": "%"}, {"measurement": "Weight change", "setting": "P388 [6]", "result": -3.9, "unit": "%"}, {"measurement": "MST", "setting": "P388 [7]", "result": 8, "unit": "days"}, {"measurement": "ILS at 35 mg/kg", "setting": "P388 [8]", "result": -10, "unit": "%"}, {"measurement": "ILS at 15 mg/kg", "setting": "P388 [9]", "result": 10, "unit": "%"}, {"measurement": "MST", "setting": "P388 [10]", "result": 11, "unit": "days"}, {"measurement": "Weight change", "setting": "P388 [11]", "result": -16.5, "unit": "%"}, {"measurement": "MST", "setting": "P388 [12]", "result": 11, "unit": "days"}, {"measurement": "ILS at 20 mg/kg", "setting": "P388 [13]", "result": 10, "unit": "%"}, {"measurement": "ILS at 20 mg/kg", "setting": "P388 [14]", "result": 111, "unit": "%"}, {"measurement": "Weight change", "setting": "P388 [15]", "result": -21.8, "unit": "%"}]}]}
